This is a sample that favours compounds with a hit; in the whole collection about 1.9% have one here.
UHRF1 binding – UHRF1 methyl-DNA binding inhibition; Q96T88; UHRF1 binding to methylated oligo, TR-FRET; inhibition, % at 4.4 µM; hit rate 0.75% among 370,000; in the data active means inhibition above about 21%;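 further: UHRF1 SRA domain binding a hemimethylated CpG hairpin DNA probe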
Target sequence (Q96T88 whole entry, looked up, the tested form may be a part): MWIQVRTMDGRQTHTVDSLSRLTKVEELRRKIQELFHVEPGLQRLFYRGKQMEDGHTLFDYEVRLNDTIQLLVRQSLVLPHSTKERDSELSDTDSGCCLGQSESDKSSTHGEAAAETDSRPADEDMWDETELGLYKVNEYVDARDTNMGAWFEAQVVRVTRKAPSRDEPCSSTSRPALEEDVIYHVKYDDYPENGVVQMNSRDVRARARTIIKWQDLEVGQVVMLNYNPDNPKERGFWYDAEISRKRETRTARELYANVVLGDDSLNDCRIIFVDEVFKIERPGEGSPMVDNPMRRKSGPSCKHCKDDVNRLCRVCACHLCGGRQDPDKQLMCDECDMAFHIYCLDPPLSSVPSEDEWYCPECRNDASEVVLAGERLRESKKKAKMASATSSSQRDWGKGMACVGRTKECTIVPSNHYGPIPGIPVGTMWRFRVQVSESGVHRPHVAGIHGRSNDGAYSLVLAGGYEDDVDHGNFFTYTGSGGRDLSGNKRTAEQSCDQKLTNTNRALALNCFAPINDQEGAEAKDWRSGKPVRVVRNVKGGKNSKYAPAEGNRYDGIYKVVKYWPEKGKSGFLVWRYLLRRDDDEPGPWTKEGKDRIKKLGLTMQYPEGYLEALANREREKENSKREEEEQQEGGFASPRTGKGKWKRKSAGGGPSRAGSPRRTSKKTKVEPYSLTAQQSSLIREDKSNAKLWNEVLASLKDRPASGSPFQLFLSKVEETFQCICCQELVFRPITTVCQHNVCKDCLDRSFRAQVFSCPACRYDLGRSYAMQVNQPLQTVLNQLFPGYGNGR
LEDGF integ inh – blocks HIV-1 LEDGF/p75-dependent DNA integration; TR-FRET IN-LEDGF/p75 DNA integration, Eu/Cy5; inhibition, % at 3.7 µM; hit rate 0.64% among 370,000; AID 743269;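 active means inhibition above the screen-wide mean plus 3 SD, cut at about 13% in these data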;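 further: signal is the Cy5 over europium emission ratio at 671 and 618 nm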
TDP2 absorb – blocks human TDP2 phosphodiesterase activity | AID 720702 | O95551 | hit rate 0.34% among 370,000 | recombinant TDP2, T5PNP hydrolysis, p-nitrophenol absorbance 415 nm | inhibition, % at 12.8 µM;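 active means inhibition above the mean of all tested compounds plus 3 SD, set per campaign, cut at about 25% in these data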
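test system = human TDP2 enzyme | input = TDP2 enzyme at 120 nM final | medium = 50 mM Tris-HCl pH 7.5 with Mg2+, KCl, DTT, BSA | also added = T5PNP substrate, 5 mM | times = 2 h at 37 °C | technique = epi absorbance | benchmarks = high control without enzyme, low control DMSO plus TDP2 | replication = each compound tested once, singlicate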
MBD2 DNA inh – inhibitors of human MBD2 binding to methylated oligonucleotide; TR-FRET; inhibition, % at 4.4 µM; hit rate 0.31% among 370,000; Q9UBB5; in the data active means inhibition above about 13%
Casp6 inh – blocks human caspase-6 cleavage activity; P55212; purified caspase-6, Z-VEID-R110 cleavage fluorescence; inhibition, % at 12.5 µM; hit rate 0.53% among 350,000; AID 686996;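 active means mean inhibition across replicates at least about 35%, with every replicate also reaching that limit, limit read from the data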
NSD2 HMT inh – blocks human histone methyltransferase NSD2; AID 743445; hit rate 0.54% among 310,000; O96028; NSD2 peptide methylation, AlphaScreen, 120 min; inhibition, % at 12.5 µM; in the data active means inhibition above about 50%
A number is an active result; - = inactive; . = no result shown.

SMILES	UHRF1 binding	LEDGF integ inh	TDP2 absorb	MBD2 DNA inh	Casp6 inh	NSD2 HMT inh
C/C=C/c1ccc2c(c1)O[C@@H](CN(C)C(=O)NC(C)C)[C@H](C)CN([C@@H](C)CO)S2(=O)=O	.	.	.	.	-	.
Cc1noc(C)c1COc1ccccc1C(=O)N(C)CC(=O)Nc1ccc(F)c(F)c1F	-	-	-	-	53	-
CO[C@@]12[C@H](COC(N)=O)C3=C(C(=O)C(C)=C(N)C3=O)N1C[C@@H]1N[C@@H]12	-	-	-	-	-	.
COc1cccc(N2[C@@H](CC(=O)O)c3ccc(/C=C/C(=O)O)cc3S2(=O)=O)c1	-	-	-	-	62	.
CC(=O)N1CCN(c2ccc(NCc3ccc4c(c3)OCO4)cc2)CC1	-	-	-	-	.	-
COc1ccccc1Cn1c(SCC(N)=O)nc2c(oc3ccccc32)c1=O	61	-	-	-	-	-
CCN(CC)S(=O)(=O)c1ccc(C)c(NC(=O)/C=C/c2cccs2)c1	22	-	-	-	-	-
C[C@H]1CCCCO[C@H](CN(C)C(=O)Nc2ccc(F)cc2)[C@@H](C)CN([C@@H](C)CO)C(=O)c2cc(NC(=O)NC3CCCCC3)ccc2O1	.	.	.	.	-	.
CC(C)C[C@@H](CNCC(=O)[C@H](CC(=O)O)NC(=O)c1[nH]cnc1C(=O)N[C@H](CN)CC(C)C)NC(=O)c1nc[nH]c1C(=O)N[C@@H](C)C(=O)O	22	-	-	-	-	.
Cc1noc(C)c1NC(=O)N(C)C[C@H]1OCCCC[C@@H](C)Oc2ccc(NC(=O)C3CCCCC3)cc2C(=O)N([C@@H](C)CO)C[C@H]1C	.	.	.	.	-	.
C[C@H]1CN([C@@H](C)CO)S(=O)(=O)c2ccc(C#CC3CC3)cc2O[C@H]1CN(C)C(=O)c1ccccc1	.	.	.	.	-	.
Cc1ccccc1CN1[C@@H](C)[C@H](c2ccccc2)Oc2cccc(NCCc3ccccc3)c2S1(=O)=O	21	-	-	-	-	.
O=C(C[C@@H]1C=C[C@@H](NC(=O)Nc2ccc3c(c2)OCO3)[C@@H](CO)O1)NCc1ccc2c(c1)OCO2	.	.	.	.	-	.
COc1ccc(CNC(=O)CCS(=O)(=O)c2ccc(Br)cc2)cc1	-	-	-	-	57.3	-
O=C(N[C@H](Cc1ccccc1)C(=O)N1CCN(C(=O)N2CCOCC2)CC1)[C@H]1O[C@@H](n2ccc(=O)[nH]c2=O)[C@H](O)[C@@H]1O	-	-	-	-	50.6	.
CCCCn1c(NC(C)CC)nc2c1c(=O)[nH]c(=O)n2C (stereo not drawn)	98	-	-	-	.	-
O=C(Oc1ccccc1)c1cc(O)c(O)c(O)c1	.	.	.	.	.	116
COc1ccccc1S(=O)(=O)N[C@@H]1CC[C@@H](CCn2cc(C3CC3)nn2)O[C@H]1CO	.	.	.	.	-	.
CCCNC(=O)N[C@@H]1CC[C@@H](CCn2cc(-c3cccc(F)c3)nn2)O[C@@H]1CO	.	.	.	.	-	.
CO[C@@H]1CN(C)C(=O)c2cc(NC(=O)c3ccc(F)cc3)ccc2OC[C@H](C)N(C(=O)CN(C)C)C[C@@H]1C	.	.	.	.	-	.
O=C(O)CCCn1c(O)c(C=C2N=c3ccccc3=N2)sc1=S	-	-	-	-	41	.
O=C1C(O)=CC(=C(c2ccccc2)c2ccccc2)c2ccccc21	-	-	25.6	-	-	-
O=C1CN(S(=O)(=O)c2ccccc2)C[C@H]2[C@@H](c3ccc(Br)cc3)[C@@H](CO)N12	.	.	.	.	-	.
CO[C@H]1CN(C)C(=O)c2cc(NS(=O)(=O)c3ccc(C)cc3)ccc2OC[C@H](C)N(C(=O)NC(C)C)C[C@H]1C	.	.	.	.	-	.
Cc1ccc(O)c(NC(=O)CSc2n[nH]c(C)c2[N+](=O)[O-])c1	33	-	-	-	-	-
O=C(N[C@@H]1CC[C@H](CCNS(=O)(=O)c2ccc(F)cc2)O[C@@H]1CO)c1cccnc1	.	.	.	.	-	.
C[C@@H]1CN([C@@H](C)CO)C(=O)c2cc(NC(=O)CCC(F)(F)F)ccc2O[C@H]1CN(C)Cc1ccc(C(F)(F)F)cc1	.	.	.	.	-	.
CC(C)(C)SCCNS(=O)(=O)c1ccc(F)cc1	24	-	-	-	.	-
O=C(O)c1cccc(-n2c(O)c(C=C3N=c4ccccc4=N3)sc2=S)c1	-	-	-	-	59	.
O=C(O)CN1C(=O)/C(=C\c2ccccc2OCc2ccc(F)cc2)SC1=S	-	-	-	-	-	-
